This data set in a line: Toxicity liver stage against HepG2, at 10uM. The format is cell-based. Details: test concentration 10 uM, cell line HepG2-A16-CD81EGFP. The settings on record: human, HepG2-A16-CD81EGFP cells; read-out: INHIBITION
In outline:
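Uninfected HepG2-A16-CD81EGFP cells, 3 × 10^3 per well, 1536-well, plated on prespotted compound at 10 μM final, parasite-free screening media added to match infected plates; puromycin 10 μM positive, DMSO 0.5% negative; run in parallel with 48 h PbLuc assay at 37 °C, 5% CO2; viability by CellTiter-Glo luminescence, normalized to controls.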
Turning to `Cc1ccc(SCC2CNc3nc4ccccc4c(=O)n32)c(C)c1` (stereo unspecified), the cytotoxicity at 10 µM came out at 6.76%. `Nc1c(N2CCOCC2)ncnc1N1CCOCC1`: the cytotoxicity at 10 µM is -1.31%. `COc1cccc2ccn(CC(=O)NCC(C)C)c12`: the cytotoxicity at 10 µM was -36.5%. The same measure for `Cc1ccc(S(=O)(=O)N2CCC(Oc3cccnn3)CC2)c(C)c1`: 3.47%; for `CCOCC1CN(CCc2ccccc2)Cc2c1cnn2C` (stereo unspecified): -120%; for `CN(C)CC(=O)N1CCC2(CC1)COc1ccccc1S(=O)(=O)N(C)C2`: 0.0039%. On to `COCC1CN(C(=O)CS(C)(=O)=O)Cc2ncn(CC3CC3)c21` (stereo unspecified), for which the cytotoxicity at 10 µM is 5.29%. Regarding `CC/N=c1\nc(NCC)nc2n1C(O)(Nc1ccc(C)cc1C)CS2` (stereo unspecified), the cytotoxicity at 10 µM was -1.95%. For `Cn1nnc(NCc2ccc(-c3ccc(Cl)cc3)o2)n1`, the cytotoxicity at 10 µM is -7.15%. The same measure for `Cc1nn(C)c(C)c1CNC(=O)CCn1ncc2c(Cl)cccc21`: 8.38%. For `CC(C)=CCCC1(C)C=Cc2c(cc(C)n(CCC(=O)O)c2=O)O1` (stereo unspecified), the cytotoxicity at 10 µM was 3.46%. For the compound `Cc1cc(-c2cc(N)c(=O)n(CC(=O)NCC3CCCCC3)n2)c(C)o1`, the cytotoxicity at 10 µM was -21.1%. Take `C[C@]1(O)CN(Cc2ncccc2F)CC[C@@H]1Oc1cccc(F)c1`: the cytotoxicity at 10 µM is -2.11%.

On to `O=C(CCn1cncn1)NC1CCS(=O)(=O)C1` (stereo unspecified), for which the cytotoxicity at 10 µM is -45.4%. Take `Cc1ccc(C)c(CC(=O)NC2CCC(N3C(=O)CCC3=O)CC2)c1` (stereo unspecified): the cytotoxicity at 10 µM was -1.32%.

As for `Cc1nc(C)c(C(C)NCc2c(C)nn(CC(C)C)c2N(C)C)s1` (stereo unspecified), the cytotoxicity at 10 µM was -2.49%. For the compound `Cc1nccn1-c1ccc(C(C)NCc2ncc[nH]2)cc1` (stereo unspecified), the cytotoxicity at 10 µM was found to be 1.91%. With `Cc1cc(C)c(S(=O)(=O)Nc2cccc3c2OCCO3)cc1C(=O)O`, the cytotoxicity at 10 µM came to 5.87%. On to `Cc1nc2cc(=O)[nH]n2c(C)c1CC(=O)Nc1cnn(C(C)(C)C)c1`, for which the cytotoxicity at 10 µM is 15%. In the case of `Cc1ccc(O)c(C(=O)N2CCCC2CC(=O)c2cnn(C)c2)c1` (stereo unspecified), the cytotoxicity at 10 µM is -3.81%. The result for `Cc1cc2n(n1)CC(CNC1CCN(Cc3ccccn3)CC1)CN2` (stereo unspecified) reads 3.67%. The result for `CC(C)c1noc(CCCC(=O)NC(C)c2nnc3n2CCC3)n1` (stereo unspecified) reads 9.96%. The result for `Cc1nc(C)n(CC2CCCN2Cc2nnc(-c3ccco3)o2)n1` (stereo unspecified) reads 11.4%; that for `Cc1[nH]ncc1C(=O)N1CCOC(c2cccs2)C1` (stereo unspecified), 8.8%; that for `c1coc(-c2noc(CN3CCc4c(ncn4C4CC4)C3)n2)c1`, -8.12%. Regarding `CC1CN(C(=O)c2cc(=O)[nH]c3ccc(F)cc23)CCO1` (stereo unspecified), the cytotoxicity at 10 µM turned out to be 19.3%. Take `COc1ccc(NC(=O)C2CCCO2)cc1OCc1cccnc1` (stereo unspecified): the cytotoxicity at 10 µM is -23.6%.

As to `Cc1cccc(CNCC2COC3(CCCC3)O2)c1C` (stereo unspecified), the cytotoxicity at 10 µM is -150%. For the compound `N#Cc1cccc(S(=O)(=O)Nc2c(F)cccc2N2CCCC2)c1`, the cytotoxicity at 10 µM is 2.62%. With `CCN(C(=O)NCc1ccccc1OC(F)F)C(C)c1cccnc1` (stereo unspecified), the cytotoxicity at 10 µM is -2.28%.

As for `Cc1n[nH]c(SCC(=O)NC(c2ccncc2)C(C)C)n1` (stereo unspecified), the cytotoxicity at 10 µM turned out to be 16.4%. For `O=C(NCc1ccccc1F)Nc1ccn(CCN2CCOCC2)n1`, the cytotoxicity at 10 µM was -7.85%. In the case of `CC(NC(=O)CCC(C)(C)C)C(=O)Nc1ccc(-n2cncn2)cc1` (stereo unspecified), the cytotoxicity at 10 µM was -3.46%. On to `Cc1ccc(SC2CCCC2)c(C(=O)NCCc2n[nH]c(=O)[nH]2)c1`, for which the cytotoxicity at 10 µM was -45.3%. Consider `Cn1c(CCN2CCN(CCc3ccccc3)CC2)nc2ccccc21`, for which the cytotoxicity at 10 µM was -43.7%. `FC(F)(F)c1n[nH]c2c1CN(CCc1ccccn1)CC2`: the cytotoxicity at 10 µM was 3.76%. On to `Cc1ccc2oc(CNC(C)c3nnc4n3CCCC4)cc2c1` (stereo unspecified), for which the cytotoxicity at 10 µM is -17.9%. On to `CCN(CC)C1CCN(C(=O)NCc2c(C)noc2C)CC1`, for which the cytotoxicity at 10 µM is -3.71%. In the case of `CC(C)CN1CCC(NC(=O)c2ccc(F)cc2I)CC1`, the cytotoxicity at 10 µM is -33.9%. For `CN(C)C(=O)N1CCn2cc(CNC(=O)CC3CC3)nc2C1`, the cytotoxicity at 10 µM is -80.2%.

Consider `Cc1cccc(C(=O)N2CCn3cc(CN4CCCCC4)nc3C2)n1`, for which the cytotoxicity at 10 µM was -79%. The same measure for `c1cc(-c2n[nH]cc2-c2ccnc(N3CCCCCC3)n2)ccn1`: -0.252%; for `CC(C)N1CCCC2(CCN(C(=O)COCC(F)(F)C(F)F)C2)C1=O` (stereo unspecified): 13.1%; for `CCCn1ncc(-c2ccnc(NC3CCSC3)n2)c1C` (stereo unspecified): 2.65%. The same measure for `CC(C)Nc1ccnc(N2Cc3cnc(C(C)(C)C)nc3C2)n1`: 8.33%; for `Cc1n[nH]c(C)c1CCC(=O)NCC1CCOc2ccccc2C1` (stereo unspecified): -45.6%. Regarding `CNC(=O)c1n[nH]c2c1C(c1cccc3c1OC(C)(C)C3)CC(=O)N2` (stereo unspecified), the cytotoxicity at 10 µM is 0.0642%. Turning to `CCC(Nc1cccc(OC)c1)C(=O)N(CCO)Cc1nccs1` (stereo unspecified), the cytotoxicity at 10 µM was 3.94%. In the case of `O=c1[nH]c(-c2ccc(F)cc2)nc2c1CCNC2`, the cytotoxicity at 10 µM was -2.47%. Turning to `O=C(c1ccc(=O)[nH]c1)N1CCC(Oc2cccc(C(F)(F)F)c2)CC1`, the cytotoxicity at 10 µM was 2.26%. Turning to `CC[C@@]1(O)CCN(c2ncc(Cl)cc2F)C[C@H]1O`, the cytotoxicity at 10 µM stood at 2.38%.

`CC(=O)c1ccc(CN2CCCC23CCN(c2ccccn2)CC3)cc1`: the cytotoxicity at 10 µM came to 1.5%.

On to `COCCN(C)C[C@@H]1CN(C(=O)NC2CCCCC2)C[C@@H]1CO`, for which the cytotoxicity at 10 µM is 3.41%.

For the compound `Cc1nc(C)n(CCNS(=O)(=O)NCc2ccccc2)n1`, the cytotoxicity at 10 µM is -11.4%. For `COc1ccc(C(=O)N2CCOCC(CO)C2)cc1N1CCOCC1` (stereo unspecified), the cytotoxicity at 10 µM was -14%. With `COCCCN1CCN(C(=O)C(c2cccc(F)c2)N(C)C)CC1` (stereo unspecified), the cytotoxicity at 10 µM is -13.1%. The result for `O=C(c1nc2sccn2c1-c1ncc[nH]1)N1CCCCC1` reads 7.52%; that for `O=C(CN1CCOC1=O)N1CCc2nnc(Cc3ccccc3)n2CC1`, -45.6%; that for `Cc1ccccc1C1CCCN1C(=O)CN1CC2(CCNCC2)OC1=O` (stereo unspecified), -11.1%. Consider `CC(C)(C)n1cc(C2=CCN(CCc3ccccc3)CC2)cn1`, for which the cytotoxicity at 10 µM turned out to be 14.3%.

For the compound `O=C(c1ccccn1)N1CCc2c(nc(N3CCCC3)[nH]c2=O)C1`, the cytotoxicity at 10 µM was -5.71%. For `C=Cn1ncc(CN2C[C@@H]3CCCN3C[C@@H]2Cc2ccccc2)c1C`, the cytotoxicity at 10 µM was -5.74%. For the compound `Cc1ccccc1C1(C(=O)NCCN2CCCC(C)C2)CCOCC1` (stereo unspecified), the cytotoxicity at 10 µM was -2.34%.

In the case of `COCCn1cc(NC(=O)NCC(c2cccc(F)c2)N(C)C)cn1` (stereo unspecified), the cytotoxicity at 10 µM is -5.6%. For the compound `Cc1cnn(CC2CN(Cc3nc(-c4ccsc4)no3)CCO2)c1` (stereo unspecified), the cytotoxicity at 10 µM was -9.74%. With `CC(C)c1nc(CN2CCOC(CNc3cccnn3)C2)cs1` (stereo unspecified), the cytotoxicity at 10 µM is -2.93%.

For the compound `c1cc2n(n1)CC(CNCc1ccc(OC3CCCCC3)nc1)CN2` (stereo unspecified), the cytotoxicity at 10 µM is -8.49%. As for `Cc1nc(C)n(CC2CN(c3ccc(C#N)cn3)CCO2)n1` (stereo unspecified), the cytotoxicity at 10 µM is -10.5%. Consider `CCc1nnsc1C(=O)NCCn1nc2ccccn2c1=O`, for which the cytotoxicity at 10 µM is -2.04%. Regarding `Cc1nnc(NCc2ccccc2Cl)c(C#N)c1C`, the cytotoxicity at 10 µM is -5.06%. Consider `CC(NC(=O)NCCN1CCCCCC1=O)c1nncn1C` (stereo unspecified), for which the cytotoxicity at 10 µM is -7%.

Regarding `CC(Cn1cccn1)NC(=O)NCCc1cnn(C)c1` (stereo unspecified), the cytotoxicity at 10 µM is -0.0611%. Take `CCN1CCN(C2CCN(Cc3cc(C)on3)CC2)C1=O`: the cytotoxicity at 10 µM was -5.74%. Take `COc1cccc(CNc2cnn(C)c(=O)c2Cl)c1`: the cytotoxicity at 10 µM was -8.78%. Consider `CCCN(Cc1ccccc1)Cn1nc(C)c2c(C)onc2c1=O`, for which the cytotoxicity at 10 µM is -9.98%. As to `COc1cc(C)nc(N2CCN(C(=O)c3ccc[nH]3)CC2)n1`, the cytotoxicity at 10 µM is -5.11%. In the case of `COc1c(CNCC(c2cccc(F)c2)N(C)C)c(C(C)C)nn1C` (stereo unspecified), the cytotoxicity at 10 µM is -3.27%. With `COc1ccc(CCC2CCCCN2)cc1` (stereo unspecified), the cytotoxicity at 10 µM is -9.83%. Consider `CC1(C)CC(N(Cc2ccncc2)Cc2cccnc2)CC(C)(C)N1`, for which the cytotoxicity at 10 µM was -14.6%.

Consider `COc1ccc(CN(Cc2cncn2C)CC2CCCO2)c(OC)c1` (stereo unspecified), for which the cytotoxicity at 10 µM was -4.48%.

Turning to `Cc1cc(C[C@@H]2COC[C@H]2NCc2ccccc2C(F)(F)F)on1`, the cytotoxicity at 10 µM is -6.15%. Regarding `Cc1nnc(N2C[C@@H](OCCCn3cccn3)[C@H]3OCCC[C@H]32)s1`, the cytotoxicity at 10 µM is -8.19%. Consider `COCCC(=O)N1CCC2(CCN(Cc3cccc(F)c3)CC2)C1`, for which the cytotoxicity at 10 µM was -75.9%. The result for `Cc1n[nH]cc1CNC1CCN(c2ccc(F)cc2)CC1` reads -54%.

Turning to `COCCN1CCOCC12CCN(c1ccc(C#N)cc1)CC2`, the cytotoxicity at 10 µM was -2.51%. `Cc1ccc(N2C[C@H]3OCC[C@H]3[C@H](C(=O)NCC3CC3)C2)nn1`: the cytotoxicity at 10 µM is -75.7%. The same measure for `Cc1nnc(N2CC[C@H]3C[C@H](C(=O)N4CCOCC4)O[C@H]3C2)s1`: -0.671%. The same measure for `O=C(c1cc2c(s1)CCCC2)N1CCc2nc(C3CCCN3)ncc2C1` (stereo unspecified): -3.04%; for `c1ccc(COC[C@H]2CC[C@H]3[C@H](CCN3Cc3cccs3)O2)nc1`: -85%.

Turning to `Fc1cccc(CN2C[C@@H]3COC[C@]3(COCc3ccncc3)C2)c1`, the cytotoxicity at 10 µM was -61.1%.

Consider `CNC(=O)[C@H]1CO[C@H]2CCN(Cc3ccc4ccccc4n3)C[C@H]2C1`, for which the cytotoxicity at 10 µM is 8.05%. In the case of `Cc1nc(CN2C(=O)CC[C@@H]3[C@H]2CCN3C2CCOCC2)cs1`, the cytotoxicity at 10 µM is -147%.

For the compound `O=C1NC2(CCNCC2)CC1c1ccccc1` (stereo unspecified), the cytotoxicity at 10 µM was -72.7%.

With `CN(Cc1ccncc1)C1COC2(CCN(Cc3ccsc3)CC2)C1` (stereo unspecified), the cytotoxicity at 10 µM is -91.8%. As for `CNC(=O)c1cnc(C=Cc2cc(OC)c(O)c(OC)c2)s1`, the cytotoxicity at 10 µM is 1.64%. The same measure for `CCN1C[C@@H]2C[C@H](C(=O)NCc3cccnc3)[C@H](C1)O2`: 2.01%.

(Values after ChEMBL document CHEMBL4513216, “Probing the Open Global Health Chemical Diversity Library for Multistage-Active Starting Points for Next-Generation Antimalarials” (ACS Infect Dis, 2020).)
